Assay results reported in article PMC10249145 (Cardiovascular & hematological agents in medicinal chemistry, 2023).
Counter-ions that a name gives are not always drawn.

Columns and labels:
human plasma [1] = settings: normal human plasma, positive controls; cited from earlier work
human plasma [2] = settings: normal human plasma, positive controls; cited from earlier work; remark: listed apart in the source
human FXIIa = biological target: T1, human FXIIa (Homo sapiens, UniProt P00748); assay: Direct inhibition of human FXIIa, chromogenic substrate hydrolysis assay; format: biochemical; settings: for decrease in the inhibition potency: FXIIa IC50 relative to inhibitor 1; for DeltaY (efficacy of inhibition) / HS (Hill slope): pH 7.4, 37 °C; for DeltaY (efficacy of inhibition) / HS (Hill slope) / IC50: ± 1 S.E.; for IC50: Tris-HCl buffer pH 7.4, 37 °C
T1 sequence (P00748 20-615): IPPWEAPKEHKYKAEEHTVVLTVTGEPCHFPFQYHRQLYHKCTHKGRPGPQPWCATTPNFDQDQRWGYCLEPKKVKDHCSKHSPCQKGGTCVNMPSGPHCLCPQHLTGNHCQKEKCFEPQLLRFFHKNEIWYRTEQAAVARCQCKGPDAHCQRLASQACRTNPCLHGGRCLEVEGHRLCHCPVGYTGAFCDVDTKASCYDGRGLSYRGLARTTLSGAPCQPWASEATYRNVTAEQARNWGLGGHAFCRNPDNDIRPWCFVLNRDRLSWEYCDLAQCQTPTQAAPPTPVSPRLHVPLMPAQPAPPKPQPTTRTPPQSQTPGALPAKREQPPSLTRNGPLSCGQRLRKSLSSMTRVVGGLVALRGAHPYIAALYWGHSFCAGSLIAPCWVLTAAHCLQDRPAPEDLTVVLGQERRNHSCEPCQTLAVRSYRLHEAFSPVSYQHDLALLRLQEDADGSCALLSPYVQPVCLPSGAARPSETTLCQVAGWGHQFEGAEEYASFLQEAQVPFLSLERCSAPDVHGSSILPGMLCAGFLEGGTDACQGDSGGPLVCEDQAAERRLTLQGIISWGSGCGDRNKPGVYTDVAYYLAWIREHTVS
How it was run: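 Human FXIIa (stock 200 nM) was preincubated for 5 min with test compound or vehicle in Tris-HCl pH 7.4 with NaCl, 2.5 mM CaCl2, 0.1% PEG8000 and 0.02% Tween80 at 37 °C. Spectrozyme FXIIa (stock 5 mM) was then added. Twelve in-well concentrations (500–0.0025 μM) were tested. Residual activity was taken from the initial A405 rate, and a logistic fit gave IC50, efficacy and Hill slope (±1 S.E.).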

| SMILES | APTT (EC×1.5) (human plasma [1]) | PT (EC×1.5) (human plasma [2]) | decrease in the inhibition potency (human FXIIa) | DeltaY (efficacy of inhibition) (human FXIIa; human FXIIa) | HS (Hill slope) (human FXIIa; human FXIIa) | IC50 (human FXIIa; IC50, human FXIIa) | IC50 (human FXIIa; human FXIIa) |
| --- | --- | --- | --- | --- | --- | --- | --- |
| CC1CNc2c(cccc2S(=O)(=O)N[C@@H](CCCNC(=N)N)C(=O)N2CC[C@@H](C)C[C@@H]2C(=O)O)C1 (stereo partly shown) [Argatroban HCl] | ~0.19 μM^b | ~0.13 µM | – | – | – | – | – |
| COC(=O)c1nc(N)n(C(=O)c2ccccc2)n1 [Inhibitor 2, Methyl 5-amino-1-benzoyl-1H-1,2,4-triazole-3-carboxylate] | – | – | ~ 2.2 fold | 92.2 ± 3.1% | 1.09 ± 0.14 | – | – |
| CC(C)(C)c1ccc(C(=O)n2ncnc2N)cc1 [Inhibitor 3, (5-amino-1H-1,2,4-triazol-1-yl)(4-(tert-butyl)phenyl)methanone] | – | – | 77.5 fold | 82.1 ± 8.1% | 1.37 ± 0.69 | – | – |
| CC(C)(C)c1ccc(C(=O)n2nc(C(=O)O)nc2N)cc1 [Inhibitor 4, 5-amino-1-(4-(tert-butyl)benzoyl)-1H-1,2,4-triazole-3-carboxylic acid] | – | – | – | 122.4 ± 23.4% | 1.05 ± 0.55 | 699 µM | – |
| CNC(=O)c1nc(N)n(C(=O)c2ccc(C(C)(C)C)cc2)n1 [Inhibitor 5, 5-amino-1-(4-(tert-butyl)benzoyl)-N-methyl-1-1H-1,2,4-triazole-3-carboxamide] | – | – | – | 103 ± 5% | 1.26 ± 0.27 | – | 340 ± 30.5 µM |
| O=C(NC[C@H]1CN(c2ccc(N3CCOCC3=O)cc2)C(=O)O1)c1ccc(Cl)s1 [Rivaroxaban] | ~0.06 µM | ~0.08 µM | – | – | – | – | – |
